Measured values taken from ChEMBL document CHEMBL1158548, “Tetrahydrochromenoimidazoles as potassium-competitive acid blockers (P-CABs): structure-activity relationship of their antisecretory properties and their affinity toward the hERG channel” (J Med Chem, 2010).

Tests used:
[1] = Inhibition of H+/K+ ATPase in hog gastric mucosa by malachite green based competitive binding assay; type: tissue-based, Sus scrofa
In short: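 Hog gastric mucosa H+/K+-ATPase, isolated enzyme; competitive binding assay run at pH 7.4; pIC50 reported as geometric mean of 4-5 measurements.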

[2] = test system: Gastric gland; assay: Inhibition of acid secretion in New Zealand White rabbit intact gastric glands assessed as [14C]dimethylaminopyridine accumulation by radioactivity; type: functional, tissue-based; conditions: Oryctolagus cuniculus
In short: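 Gastric glands isolated intact from New Zealand rabbits; cellular activity read as reduced accumulation of the weak base 14C-dimethylaminopyridine; pIC50 given as geometric mean of 4-5 determinations.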

[3] = test system: Rattus norvegicus; assay: Inhibition of pentagastrin-stimulated acid secretion in intraduodenally dosed perfused Sprague-Dawley rat Ghosh Schild model; type: functional; conditions: intraduodenal
[4] = Partition coefficient, log D by HPLC; type: physicochemical; conditions: octanol/water
In short: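 logD by reversed-phase HPLC at 37 °C, calibrated with seven reference substances of known logD.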

[5] = Dissociation constant, pKa at pH 2.0 to 11.0 by potentiometric cosolvent titration; type: physicochemical
[6] = biological target: hERG (KCNH2) (Homo sapiens, UniProt Q12809); assay: Inhibition of human ERG expressed in CHO-K1 cells at 10 uM by whole-cell patch clamp technique; type: cell-based; conditions: CHO-K1 cells that express human ERG
In short: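 CHO-K1 cells stably transfected with hERG; whole-cell patch clamp recording of tail currents with test compound at 10 μM, three cells per compound; relative block of tail current amplitude given as arithmetic mean.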

[7] = Octanol/aqueous KCl distribution coefficient, log D at pH 7.4 by potentiometric titration; type: physicochemical
In short: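 Octanol/aqueous KCl distribution coefficient from potentiometric titrations across pH 2.0-11.0 at 25 °C.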

hERG (KCNH2), sequence (Q12809 whole entry): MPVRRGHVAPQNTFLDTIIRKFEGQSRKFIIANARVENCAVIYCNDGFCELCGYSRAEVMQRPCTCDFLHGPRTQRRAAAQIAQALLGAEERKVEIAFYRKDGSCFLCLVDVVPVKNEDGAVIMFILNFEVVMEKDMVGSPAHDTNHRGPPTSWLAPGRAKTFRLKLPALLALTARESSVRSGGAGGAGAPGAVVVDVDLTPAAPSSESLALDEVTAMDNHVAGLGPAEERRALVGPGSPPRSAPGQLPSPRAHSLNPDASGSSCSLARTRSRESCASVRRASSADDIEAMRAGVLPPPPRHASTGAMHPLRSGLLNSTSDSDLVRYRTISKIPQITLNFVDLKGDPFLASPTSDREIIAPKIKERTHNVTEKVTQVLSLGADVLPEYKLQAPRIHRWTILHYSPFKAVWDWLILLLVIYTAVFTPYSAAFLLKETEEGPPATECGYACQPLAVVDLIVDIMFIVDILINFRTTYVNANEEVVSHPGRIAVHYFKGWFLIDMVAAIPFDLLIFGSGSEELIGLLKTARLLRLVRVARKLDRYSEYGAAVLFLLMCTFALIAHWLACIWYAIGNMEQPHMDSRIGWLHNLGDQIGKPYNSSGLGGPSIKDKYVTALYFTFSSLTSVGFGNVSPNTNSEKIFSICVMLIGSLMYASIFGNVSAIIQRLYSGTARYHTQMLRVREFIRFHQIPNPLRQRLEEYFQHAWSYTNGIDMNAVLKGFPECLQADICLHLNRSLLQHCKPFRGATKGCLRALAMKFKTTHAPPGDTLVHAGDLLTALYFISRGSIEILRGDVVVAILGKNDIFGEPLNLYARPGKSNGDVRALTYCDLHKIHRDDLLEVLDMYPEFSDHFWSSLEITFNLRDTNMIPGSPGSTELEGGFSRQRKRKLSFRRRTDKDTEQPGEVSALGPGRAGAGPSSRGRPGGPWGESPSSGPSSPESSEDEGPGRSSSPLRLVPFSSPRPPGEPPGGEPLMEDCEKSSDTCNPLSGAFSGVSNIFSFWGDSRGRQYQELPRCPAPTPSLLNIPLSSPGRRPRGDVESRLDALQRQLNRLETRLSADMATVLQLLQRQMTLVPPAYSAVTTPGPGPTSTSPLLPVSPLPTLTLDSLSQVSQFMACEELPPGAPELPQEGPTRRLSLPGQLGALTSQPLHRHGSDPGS

Row | SMILES | pIC50 [1] | IC50 [2] | ED50 [3] | logD [4] | pKa [5] | inhibition at 10 µM [6] | logD [7] | pKa ([5]; read-out: pKa)
1 | Cc1ccccc1[C@@H]1CCc2c(C(=O)N3CCCC3)cc3c(nc(C)n3C)c2O1 | 5.4 | 0.794 µM | 0.7 µmol/kg | 3.1 | 5.7 | 43% |  | 
2 | Cc1nc2c3c(c(C(=O)N(C)C)cc2n1C)CC[C@@H](c1ccccc1Cl)O3 |  | 1.58 µM | 0.4 µmol/kg | 3 |  | 13% | 2.86 | 5.45
3 | CCNC(=O)c1cc2c(nc(C)n2C)c2c1CC[C@@H](c1ccccc1C)O2 | 4.9 | 1 µM | 0.12 µmol/kg | 2.9 | 5.71 | 24% |  | 
4 | Cc1nc2c3c(c(C(=O)N4CCC4)cc2n1C)CC[C@@H](c1ccc(Cl)cc1)O3 | 5.3 | 1.26 µM | 0.16 µmol/kg | 3 |  | 84% |  | 
5 | COC1CN(C(=O)c2cc3c(nc(C)n3C)c3c2CC[C@@H](c2ccc(Cl)cc2C)O3)C1 | 5.4 | 0.501 µM | 0.4 µmol/kg | 3.2 |  | 95% | 3.42 | 5.48
6 | COC1(C)CN(C(=O)c2cc3c(nc(C)n3C)c3c2CC[C@@H](c2ccccc2C)O3)C1 | 4.3 | 3.16 µM | 1 µmol/kg |  |  | 20% |  | 
7 | Cc1ccccc1[C@@H]1CCc2c(C(=O)NC3CC3)cc3c(nc(C)n3C)c2O1 | 4.9 | 0.794 µM | 0.3 µmol/kg | 3 | 5.68 | 43% |  | 
8 | Cc1ccccc1[C@@H]1CCc2c(C(N)=O)cc3c(nc(C)n3C)c2O1 | 4.8 | 5.01 µM | 2 µmol/kg | 2.5 |  | 14% |  | 
9 | Cc1nc2c3c(c(C(=O)N4CCC4)cc2n1C)CC[C@@H](c1ccccc1)O3 | 4.9 | 2.51 µM | 0.3 µmol/kg | 2.6 |  | 18% |  | 
10 | Cc1ccccc1[C@@H]1CCc2c(C(=O)NCC[S+](C)[O-])cc3c(nc(C)n3C)c2O1 (some centres undefined) | 4.6 |  | 1.4 µmol/kg |  |  | 6% |  | 
11 | Cc1nc2c3c(c(C(=O)N(C)C)cc2n1C)CC[C@@H](c1ccccc1C1CC1)O3 | 4.8 | 3.16 µM | 1.5 µmol/kg | 3.1 |  | 18% | 3.18 | 5.63
12 | CCOC1CN(C(=O)c2cc3c(nc(C)n3C)c3c2CC[C@@H](c2ccccc2C)O3)C1 | 4.5 | 0.794 µM | 0.4 µmol/kg | 3 |  | 70% |  | 
13 | CNC(=O)c1cc2c(nc(C)n2C)c2c1CC[C@@H](c1ccc(Cl)cc1)O2 | < 5 | 2 µM | 0.3 µmol/kg | 2.9 |  | 68% |  | 
14 | CSCCNC(=O)c1cc2c(nc(C)n2C)c2c1CC[C@@H](c1ccccc1C)O2 | 4.8 | 1.26 µM | 1 µmol/kg | 3.2 |  | 73% |  | 
15 | Cc1cc(F)ccc1[C@@H]1CCc2c(C(=O)N(C)C)cc3c(nc(C)n3C)c2O1 | 5.6 | 0.501 µM | < 0.3 µmol/kg | 2.9 |  | 19% |  | 
16 | CCCOC1CN(C(=O)c2cc3c(nc(C)n3C)c3c2CC[C@@H](c2ccccc2C)O3)C1 | 4.9 | 1.26 µM | 0.2 µmol/kg | 3.3 | 5.62 | 94% |  | 
17 | CNC(=O)c1cc2c(nc(C)n2C)c2c1CC[C@@H](c1ccccc1)O2 | 4.8 | 6.31 µM | 0.5 µmol/kg | 2.4 |  | 26% |  | 
18 | Cc1ccccc1[C@@H]1CCc2c(C(=O)N3CC(F)(F)C3)cc3c(nc(C)n3C)c2O1 | 4.7 | 3.98 µM | 0.3 µmol/kg | 3.3 | 5.36 | 28% |  | 
19 | Cc1ccccc1[C@@H]1CCc2c(C(=O)NCC#N)cc3c(nc(C)n3C)c2O1 | 4.7 | 12.6 µM | 3 µmol/kg | 2.9 |  | 18% |  | 
20 | Cc1nnc(-c2cc3c(nc(C)n3C)c3c2CC[C@@H](c2ccccc2C)O3)o1 | 4.6 | 5.01 µM | 0.6 µmol/kg | 3.3 | 5.17 | 27% |  | 
21 | CCCNC(=O)c1cc2c(nc(C)n2C)c2c1CC[C@@H](c1ccccc1C)O2 | 4.7 | 0.631 µM | < 0.3 µmol/kg | 3.2 | 5.63 | 66% |  | 
22 | Cc1ccccc1[C@@H]1CCc2c(C(=O)N3CC(F)C3)cc3c(nc(C)n3C)c2O1 | 5 | 1 µM | 0.3 µmol/kg | 3 | 5.54 | 28% |  | 

Row | SMILES | pIC50 [1] | IC50 [2] | ED50 [3] | logD [4] | pKa [5] | inhibition at 10 µM [6] | logD [7] | pKa ([5]; read-out: pKa)
23 | Cc1ccccc1[C@@H]1CCc2c(C(=O)N3CCC3)cc3c(nc(C)n3C)c2O1 | 5.5 | 0.794 µM | 0.3 µmol/kg | 2.8 |  | 14% |  | 
24 | C#CCNC(=O)c1cc2c(nc(C)n2C)c2c1CC[C@@H](c1ccccc1C)O2 | 4.7 | 2 µM | 0.3 µmol/kg | 3.1 | 5.58 | 83% |  | 
25 | Cc1nc2c3c(c(C(=O)N(C)C)cc2n1C)CC[C@@H](c1cccs1)O3 | 5 | 50.1 µM | 2 µmol/kg | 2.4 |  | 9% |  | 
26 | Cc1ccccc1[C@@H]1CCc2c(C(=O)N3CCOCC3)cc3c(nc(C)n3C)c2O1 | 4.8 | 5.01 µM | 1 µmol/kg | 2.8 |  | 4% |  | 
27 | COCc1cc2c(nc(C)n2C)c2c1CC[C@@H](c1ccccc1C)O2 | 5.1 | 1 µM | 0.5 µmol/kg | 3.4 | 6.24 | 34% |  | 
28 | Cc1ccccc1[C@@H]1CCc2c(C(=O)NCC3CCCO3)cc3c(nc(C)n3C)c2O1 (some centres undefined) | 4.3 | 3.16 µM | 1 µmol/kg | 3 |  | 75% |  | 
29 | COCCN(C)C(=O)c1cc2c(nc(C)n2C)c2c1CC[C@@H](c1ccccc1C)O2 | 4.9 | 3.16 µM | 1.2 µmol/kg | 2.9 |  | 8% |  | 
30 | Cc1nc2c3c(c(C(=O)N(C)C)cc2n1C)CC[C@@H](c1ccccc1)O3 | 5.3 | 3.16 µM | 0.26 µmol/kg | 2.5 |  | 28% |  | 
31 | Cc1ccccc1[C@@H]1CCc2c(C(=O)N3CC(O)C3)cc3c(nc(C)n3C)c2O1 | 5 | 39.8 µM | 1.2 µmol/kg | 2.4 |  | 11% |  | 
32 | CONC(=O)c1cc2c(nc(C)n2C)c2c1CC[C@@H](c1ccccc1C)O2 | 4.6 | 10 µM | 1.8 µmol/kg | 2.6 |  | 13% |  | 
33 | Cc1ccccc1[C@@H]1CCc2c(C(=O)N3CC(CO)C3)cc3c(nc(C)n3C)c2O1 | 5 | 63.1 µM | 1.4 µmol/kg | 2.4 |  | 2% |  | 
34 | Cc1ccccc1[C@@H]1CCc2c(C(=O)NC(C)C)cc3c(nc(C)n3C)c2O1 | 4.7 | 0.631 µM | 0.45 µmol/kg | 3.1 |  | 30% |  | 
35 | Cc1ccccc1[C@@H]1CCc2c(C(=O)N(C)C)cn3c(C)c(C)nc3c2O1 |  |  |  |  |  |  |  | 7.15
36 | Cc1ccccc1[C@@H]1CCc2c(C(=O)N(C)C)cc3c(nc(CO)n3C)c2O1 |  | 1.17 µM | 1 µmol/kg | 2.5 |  | 12% |  | 
37 | Cc1ccccc1[C@@H]1CCc2c(C(=O)NCC3CCCCO3)cc3c(nc(C)n3C)c2O1 (some centres undefined) | < 5 | 6.31 µM | 1.2 µmol/kg | 3.3 |  | 54% |  | 
38 | Cc1ccccc1[C@@H]1CCc2c(C(=O)NC3COC3)cc3c(nc(C)n3C)c2O1 | 4.6 | 10 µM | 2 µmol/kg | 2.6 |  | 49% |  | 
39 | CON(C)C(=O)c1cc2c(nc(C)n2C)c2c1CC[C@@H](c1ccccc1C)O2 | 5.4 | 1.26 µM | 0.15 µmol/kg | 2.9 | 5.49 | 13% |  | 
40 | COCCNC(=O)c1cc2c(nc(C)n2C)c2c1CC[C@@H](c1ccccc1C)O2 | 4.9 | 3.16 µM | 0.8 µmol/kg | 2.8 |  | 55% |  | 
41 | Cc1ccccc1[C@@H]1CCc2c(C(=O)NCC3CC3)cc3c(nc(C)n3C)c2O1 | 4.7 | 0.501 µM | < 0.3 µmol/kg | 3.3 | 5.76 | 90% |  | 
42 | COCc1nc2c3c(c(C(=O)N(C)C)cc2n1C)CC[C@@H](c1ccccc1C)O3 | 4.57 | 45.7 µM | 3 µmol/kg | 2.9 |  | 7% |  | 
43 | Cc1nc2c3c(c(C(=O)N(C)C)cc2n1C)CC[C@@H](c1ccc(F)cc1Cl)O3 | 5.4 | 0.794 µM | 0.1 µmol/kg | 3 |  | 33% |  | 
